Assay results gathered from unrelated publications.
Lines come from different studies, so protocols differ.
HRH1: Histamine H1 receptor (HRH1, Homo sapiens, UniProt P35367)
CA9: Carbonic anhydrase 9 (CA9, Homo sapiens, UniProt Q16790)
MAOB: Amine oxidase [flavin-containing] B (MAOB, Homo sapiens, UniProt P27338)
PKN1: Serine/threonine-protein kinase N1 (PKN1, Homo sapiens, UniProt Q16512)
PADI4: Protein-arginine deiminase type-4 (PADI4, Homo sapiens, UniProt Q9UM07)

SMILES | target | assay | system | conditions | endpoint | result
CN1CCC(=C(c2ccccc2)c2ccccc2)CC1 | HRH1 | binding |  |  | koff | 0.00583 s⁻¹
CCOC(=O)C1CSc2[nH]c(=O)sc2C1c1cn(-c2ccccc2)nc1-c1ccccc1 (stereo not drawn) | CA9 | enzyme activity, inhibitor |  | 1 µM | inhibition | 43.6%
O=C(Nc1ccc(OC(F)(F)F)cc1)c1ccccc1 | MAOB | enzyme activity, inhibitor |  | 1 µM, 20 min | inhibition | 29%
CN1CCN(C2c3ccccc3C=Cc3ccccc32)CC1 | HRH1 | binding |  |  | kon | 117000 M⁻¹ s⁻¹
O=C(Nc1ccc([N+](=O)[O-])cc1Cl)c1ccccc1O | MAOB | enzyme activity, inhibitor |  | 1 µM, 20 min | inhibition | 14%
C[C@H]1Oc2cc(cnc2N)-c2c(nn(C)c2C#N)CN(C)C(=O)c2ccc(F)cc21 | PKN1 | enzyme activity, inhibitor |  | 1 µM | activity vs control | 90%
O=C(Nc1ccc([N+](=O)[O-])cc1C(F)(F)F)c1cc(Cl)ccc1O | MAOB | enzyme activity, inhibitor |  | 1 µM, 20 min | inhibition | 30%
CN1CCC(=C2c3ccccc3CCc3ccccc32)CC1 | HRH1 | binding |  |  | koff | 8.33e-05 s⁻¹
Cc1ccc(-c2nn(-c3ccccc3)cc2C2c3sc(=O)[nH]c3SC3C(=O)N(c4ccccc4)C(=O)C32)cc1 (stereo not drawn) | CA9 | enzyme activity, inhibitor |  | 1 µM | inhibition | 63.2%
c1cncc(CN2CCC(n3ncc4c(N5CCOCC5)nc(-c5ccc6[nH]ccc6c5)nc43)CC2)c1 | PKN1 | enzyme activity, inhibitor |  | 1 µM | activity vs control | 79%
CC(C)(C)n1nnc([C@H](CCCNC(=N)CCl)NC(=O)c2ccc(-c3ccccc3)cc2)n1 | PADI4 | enzyme activity, inhibitor |  |  | kinact/KI | 102 M⁻¹ s⁻¹
COC(=O)Nc1ccc(-c2nc(N3CCOCC3)c3cnn(C4CCN(C(=O)OC)CC4)c3n2)cc1 | PKN1 | enzyme activity, inhibitor |  | 1 µM | activity vs control | 78%
CCOC(=O)C1CSc2[nH]c(=O)sc2C1c1cn(-c2ccccc2)nc1-c1ccc(Cl)cc1 (stereo not drawn) | CA9 | enzyme activity, inhibitor |  | 0.1 µM | inhibition | 36%
O=C(c1ccc(Cl)cc1)N(Cc1ccccc1)C1CCCCC1 | Muscarinic acetylcholine receptor M4 (CHRM4, Homo sapiens, UniProt P08173) | cell-free assay |  | 10 µM | inhibition | 7.1%
O=C(Nc1ccccn1)c1ccccc1 | MAOB | enzyme activity, inhibitor |  | 1 µM, 20 min | inhibition | 2%
Cc1cccnc1C(=O)Nc1ccc(N2C(=O)c3ccccc3C2=O)c(Cl)c1 | Metabotropic glutamate receptor 1 (GRM1, Homo sapiens, UniProt Q13255) | calcium signal, positive allosteric modulator | T-REx-293 |  | Emax | 91%
O=C(Nc1ccccn1)c1ccc(Cl)cc1 | MAOB | enzyme activity, inhibitor |  | 1 µM, 20 min | inhibition | 11%
CN(C)C/C=C/C(=O)Nc1cc2c(Nc3ccc(F)c(Cl)c3)ncnc2cc1O[C@H]1CCOC1 | PKN1 | enzyme activity, inhibitor |  | 1 µM | activity vs control | 57%
CC(C)(C)n1nnc([C@H](CCCNC(=N)CF)NC(=O)c2ccc(-c3ccccc3)cc2)n1 | PADI4 | enzyme activity, inhibitor |  |  | kinact/KI | 20.8 M⁻¹ s⁻¹
Cc1cc([N+](=O)[O-])ccc1NC(=O)c1ccc2c(c1)OCO2 | MAOB | enzyme activity, inhibitor |  | 1 µM, 20 min | inhibition | 24%
Cc1cc(O)c(-c2ccc(C(C)CN(C)C)cc2)c2c1[nH]c(=O)c1sccc12.O (stereo not drawn) | PKN1 | enzyme activity, inhibitor |  | 1 µM | activity vs control | 32%
CCOC(=O)C1CSc2[nH]c(=O)sc2C1c1cn(-c2ccccc2)nc1-c1ccc(C)cc1 (stereo not drawn) | CA9 | enzyme activity, inhibitor |  | 1 µM | inhibition | 61.4%
CC[C@@H](N)CNc1ccnc(-c2cc(-c3cnn(C)c3)ccc2O)n1.Cl.Cl | PKN1 | enzyme activity, inhibitor |  | 1 µM | activity vs control | 56%
CC1=C(C(=O)Nc2ccc([N+](=O)[O-])cc2Cl)Cc2ccccc21 | MAOB | enzyme activity, inhibitor |  | 1 µM, 20 min | inhibition | 44%
